Most compounds without a hit are left out; they make up all but 2.9% or so of the library.
CHO parental Ca: signal in parental CHO cells, OX1R antagonist counter-screen | inhibition, % at 5.6 µM | parental CHO-K1, ATP-induced calcium, Fluo-8 fluorescence | 330,000 tested, 0.63% active | AID 463079;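 active means inhibition above that plate's mean sample inhibition plus 3 SD, cut at about 26% in these data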
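Test system: untransfected parental CHO cell line. Compound: one dose, 5.6 µM nominal. Detection: intracellular calcium via Fluo-8 no-wash fluorescent dye. Measure: % inhibition. Benchmarks: ATP-challenged DMSO wells low, unchallenged DMSO wells high.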
OX1R antag-1: blocks the human orexin 1 receptor; O43613; OX1R-expressing cells, FRET antagonist read-out; inhibition, % at 6.6 µM; 330,000 tested, 1.8% active; AID 485270; in the data active means inhibition mostly above about 38%, no sharp cut-off; inactive means mostly below about 40%
Target sequence (O43613 whole entry, looked up): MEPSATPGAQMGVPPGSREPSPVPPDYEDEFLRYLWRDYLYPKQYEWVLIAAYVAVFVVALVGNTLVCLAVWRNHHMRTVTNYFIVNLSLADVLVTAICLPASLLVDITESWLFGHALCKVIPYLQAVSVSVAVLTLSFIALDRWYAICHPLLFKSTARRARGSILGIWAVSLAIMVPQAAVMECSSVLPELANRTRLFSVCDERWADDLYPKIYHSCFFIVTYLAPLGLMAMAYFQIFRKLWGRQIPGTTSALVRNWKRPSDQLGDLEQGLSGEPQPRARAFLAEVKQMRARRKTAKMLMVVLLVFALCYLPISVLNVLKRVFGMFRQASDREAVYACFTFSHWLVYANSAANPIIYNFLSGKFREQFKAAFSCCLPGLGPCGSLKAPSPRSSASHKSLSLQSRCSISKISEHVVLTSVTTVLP
M1 PAM parental: counter-screen for M1 PAMs: effect in parental CHO-K1 cells. activation, % at 3 µM. 360,000 tested, 0.02% active. ATP EC20, Fluo-8 calcium fluorescence; 0% at ATP EC20, 100% at ATP max;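 active means activation above the run cutoff, the mean activation of all test compounds plus 3 SD, cut at about 40% in these data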;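 further: peak over basal fluorescence ratio in a 140 s read after ATP addition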
CHO-K1 Ca antag: nonselective inhibitor or artifact in parental CHO-K1 cells | inhibition, % at 3 µM | 360,000 tested, 0.6% active | ATP-induced calcium, Fluo-8 fluorescence;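 active means inhibition above a per-plate cutoff, the plate's mean sample inhibition plus 3 SD, cut at about 24% in these data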
M1 ag parental: nonselective activator or artifact in parental CHO-K1 cells; Fluo-8 calcium fluorescence; scaled to maximal ATP response, vehicle zero; 360,000 tested, 0.48% active; activation, % at 3 µM; AID 602248; in the data active means activation above about 15%;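 further: untransfected CHO-K1 host cells lacking M1 receptor as counterscreen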
OX1R antag-2: human HCRTR1 antagonism | CHO/OX1R cells, Fluo-8 calcium fluorescence, orexin A | AID 434989 | inhibition, % at 5 µM | 330,000 tested, 0.43% active | O43613;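 active means inhibition above its plate's threshold, mean inhibition of all tested compounds on the plate plus 3 SD, cut at about 37% in these data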
A number is an active result; 0 = inactive; - = no result given.

SMILES	CHO parental Ca	OX1R antag-1	M1 PAM parental	CHO-K1 Ca antag	M1 ag parental	OX1R antag-2
COC(=O)c1ccc(CSc2nc3ccccc3o2)cc1	0	0	0	29	0	0
Cc1ccc(S(=O)(=O)N(C)C)cc1NC(=O)c1ccccc1SCC(=O)N1CCCC1	0	0	0	0	0	0
CSc1ccc(C(=O)N2CCc3ccc(NC(=O)c4ccccn4)cc3C2)cc1	0	0	0	0	0	0
COC(=O)c1sccc1NC(=O)Nc1ccc(Cl)c(Cl)c1	0	0	0	28.5	0	0
CCN(CC)c1ccc2cc(C(=O)Nc3ccccn3)c(=O)oc2c1	0	0	0	0	0	0
NC(=O)CSc1nc2ccccc2n1Cc1ccccc1	0	0	0	0	22	0
O=C(Nc1cccc2c1CCCC2)c1ccccc1Br	44.5	0	0	0	0	0
CC(=NNc1nc2ccccc2o1)c1ncccn1	-	-	0	30.9	0	-
Cc1cc(C)c(C(N)=O)c(SCC(=O)c2cc(C)n(-c3cc(C)on3)c2C)n1	31	0	0	0	0	0
CC(=O)c1ccc(NC(=O)/C(Cl)=C/c2ccccc2)cc1	42	0	0	0	0	0
CCn1c(SCC(=O)NC2(C#N)CCCCC2)nc2ccccc2c1=O	0	0	0	0	0	0
CCS(=O)c1ccccc1C(=O)OCC(=O)Nc1ccc2ccccc2c1 (stereo unspecified)	38.8	0	0	0	0	0
O=C(Nc1ccccc1C(=O)OCC(=O)N1CCc2ccccc2C1)c1ccco1	0	80.2	0	0	0	0
O=C(CNC(=O)c1ccccc1)N/N=C/c1cccs1	0	0	0	0	0	0
O=C1CN(/N=C/c2ccc([N+](=O)[O-])o2)C(=O)N1	0	84.3	0	0	0	0
COc1cccc(CN(C)C(=O)c2cc(COc3ccc(-n4cncn4)cc3)on2)c1	0	0	0	0	16	0
CCn1c2ccccc2c2nnc(SCc3ccccc3)nc21	31.6	0	0	0	0	0
CCOC(=O)C1=C(N)OC2=C(C(=O)CCC2)C1c1ccc2c(c1)OCO2 (stereo unspecified)	0	0	0	0	0	0
CC(=O)NCCC(=O)Nc1ncc(S(=O)(=O)c2ccc([N+](=O)[O-])cc2)s1	0	66.0	0	0	0	0
O=C1OC(CN2CCOCC2)CN1N=Cc1ccc([N+](=O)[O-])o1 (stereo unspecified)	0	59.8	0	0	0	0
CCN(CC(=O)NCc1ccc(F)cc1)C(=O)CN1CCN(c2ccc(OC)cc2)CC1	0	0	0	0	0	0
Cc1cc(C)n2nc(C(=O)N/N=C/c3ccccc3C)nc2n1	0	0	0	0	0	0
Oc1ccccc1N=Cc1c(O)ccc2oc3c(c12)CCCC3	0	0	0	0	16	0
CCOC(=O)c1c(NC(=O)C[n+]2ccc(Cc3ccccc3)cc2)sc(C)c1C	0	0	0	0	0	0
CCc1cccc(C)c1NC(=O)C1CC=CCC1C(=O)O (stereo unspecified)	0	0	0	0	0	0
SMILES	CHO parental Ca	OX1R antag-1	M1 PAM parental	CHO-K1 Ca antag	M1 ag parental	OX1R antag-2
Cc1ccccc1CN(C)C(=O)COC(=O)c1ccc2[nH]c(C)c(C)c2c1	0	53	0	0	0	0
COc1ccc(OC)c(NC(=O)c2ccc(-c3csc(C)n3)cc2)c1	0	51	0	0	0	0
O=C1/C(=C/c2ccc(O)c(O)c2)Oc2cc(O)ccc21	0	0	0	0	0	0
NC(=S)Nn1c(-c2ccccc2)nc2ccccc2c1=O	0	0	0	0	0	0
Cc1cc(C)n(CC(=O)N/N=C/c2cccs2)n1	0	0	0	0	0	0
CC(C)(C)c1ccc(NC(=O)Nc2ccc(F)cc2)cc1	62.0	0	0	35.6	16.4	64.3
O=C(COc1ccc(Br)cc1)NCCN1CCCC1	0	0	0	0	0	0
COc1cc(S(=O)(=O)Nc2cc(C)cc(C)c2)ccc1F	0	0	0	0	0	0
COc1ccc(COc2ccccc2C(=O)NCc2ccccc2)cc1F	34	0	0	0	0	0
CC(=O)N(C)C1=C(N2CCOCC2)C(=O)c2ccccc2C1=O	0	73	0	0	0	0
CCNc1ccc(C(=O)OCC(=O)NC(C)c2ccccc2)cc1[N+](=O)[O-] (stereo unspecified)	0	0	0	0	0	0
Cc1ccc(NS(=O)(=O)c2c(C(=O)N3CCCCCC3)c(C)n(C)c2C)cc1C	0	0	0	0	0	0
Cc1nnc(SCC(=O)c2c(N)n(C3CC3)c(=O)[nH]c2=O)n1C	0	0	0	0	0	0
CCOc1ccccc1N(CC(=O)Nc1ccc(S(=O)(=O)N2CCCC2)cc1)S(C)(=O)=O	0	0	0	0	0	0
CC1(c2ccc([N+](=O)[O-])cc2)Nc2ccccc2S1 (stereo unspecified)	0	0	0	0	15.1	0
CCOc1ccc(CCN2C(=S)N([C@@H](CC(C)C)CN3CCCC3CN3C(=S)NC[C@@H]3Cc3ccccc3)C[C@@H]2CC(C)C)cc1 (stereo partly specified)	-	-	0	0	0	-
O=C(COC(=O)CNC(=O)c1ccc(Cl)c([N+](=O)[O-])c1)NNC(=O)c1ccccc1F	0	0	0	0	0	0
O=C(Nc1ccc(Cl)c(Cl)c1)Nc1ccccc1NS(=O)(=O)c1cccs1	35.0	0	0	0	0	0
CCCC[C@@H]1C=C(C(=O)O)[C@H](c2ccc(C#N)cc2)N1S(=O)(=O)c1ccc(C)cc1	0	0	0	0	0	0
C=CCOC(=O)c1[nH]c2c(c1C)C(=O)CC(c1cc(OC)c(OC)c(OC)c1)C2 (stereo unspecified)	33	0	0	0	0	0
O=[N+]([O-])c1ccc(NN=C2CC3CCC2C3)c([N+](=O)[O-])c1 (stereo unspecified)	-	-	0	0	0	-
COc1cc(CNCc2ccccn2)ccc1OCc1ccc(Cl)cc1Cl	0	0	0	25.1	0	0
c1ccc(Oc2ccc(-c3ccnc4nc(N5CCOCC5)nn34)cc2)cc1	0	0	0	0	0	0
COc1ccc(OC)c(C(=O)c2ccc(C(=O)Nc3ccc4ccccc4c3)cc2)c1	0	0	0	26.6	0	0
CC(C)c1ccc(-c2cc(C(=O)N3CCOCC3)c3cc(Br)ccc3n2)cc1	0	0	0	0	0	0
COc1ccc(CNc2nc(NCc3ccc(OC)c(OC)c3)n(C(=O)c3cccs3)n2)cc1OC	0	44	0	0	0	0
O=C(N/N=C/c1cc([N+](=O)[O-])ccc1O)c1cccc2cc[nH]c12	57	0	0	0	0	49
CCOc1cc(N2CCOCC2)c(OCC)cc1NC(=O)Cn1cnc2c(=O)n(C)c(=O)n(C)c21	0	0	0	0	0	0
